Data as given in PMC2834294 (Chemistry & biology, 2010).

What was measured:
Type in all cases: cell-based
TRPML3 [1] = biological target: T1, TRPML3 (Homo sapiens, UniProt Q8TDD5); assay: Whole-cell patch-clamp, HEK293 cells transiently transfected with TRPML3; settings: for nA/pF (-80 mV) (TRPML3): current density at −80 mV, 10 µM in standard bath solution, mean ±SEM (n≥3); for average current density relative to constitutively active TRPML3 A419P: whole-cell, −80 mV
T1 sequence (Q8TDD5 1-553): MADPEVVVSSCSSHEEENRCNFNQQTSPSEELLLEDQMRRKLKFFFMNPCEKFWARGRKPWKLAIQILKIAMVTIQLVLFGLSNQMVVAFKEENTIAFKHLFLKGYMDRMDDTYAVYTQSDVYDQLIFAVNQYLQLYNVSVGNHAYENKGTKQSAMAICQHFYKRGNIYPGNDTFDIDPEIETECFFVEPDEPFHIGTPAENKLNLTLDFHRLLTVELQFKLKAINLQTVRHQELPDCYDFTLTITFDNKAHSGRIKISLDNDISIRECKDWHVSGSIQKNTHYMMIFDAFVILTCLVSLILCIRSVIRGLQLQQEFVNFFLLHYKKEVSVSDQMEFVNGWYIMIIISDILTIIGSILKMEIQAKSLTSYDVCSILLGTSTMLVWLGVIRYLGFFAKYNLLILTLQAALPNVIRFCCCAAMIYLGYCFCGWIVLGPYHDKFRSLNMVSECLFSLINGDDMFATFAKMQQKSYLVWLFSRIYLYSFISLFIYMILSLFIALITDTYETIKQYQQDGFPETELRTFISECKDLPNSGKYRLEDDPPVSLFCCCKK
Method in brief: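 Whole-cell patch clamp was done on HEK293 cells 24 h after transient transfection with human TRPML3 or YFP; constitutively active TRPML3(A419P) cells served as positive control. Bath solution (mM): 138 NaCl, 5.4 KCl, 2 MgCl2, 2 CaCl2, 10 HEPES, 10 d-glucose; pH 7.4. Pipette solution (mM): 140 CsCl, 10 HEPES, 3 ATP-Na, 1 BAPTA, 2 MgCl2; pH 7.2. Compounds at 10 µM were perfused. Capacitance-normalized current at −80 mV is reported as mean ± SEM, n≥3.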

TRPML3 [2] = biological target: T1, TRPML3; assay: Whole-cell patch-clamp with intracellular application; settings: whole-cell, −80 mV
TRPML3 [3] = biological target: T1, TRPML3; assay: Fura-2 calcium imaging, HEK293 cells transiently expressing TRPML3; settings: for ⊗F340/F380 (TRPML3): 10 µM compound, mean ±SEM (n≥3); for kinetics of intracellular calcium increase: TRPML3-transfected HEK293 cells
Method in brief: (§1)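 HEK293 cells were transiently transfected (Genejammer) with the human channel construct or YFP control and measured 24 h later. Cells on glass coverslips were loaded with 4 µM fura-2-AM in bath solution (mM: 138 NaCl, 6 KCl, 2 MgCl2, 2 CaCl2, 10 HEPES, 5.5 D-glucose; pH 7.4). Compounds were applied at 10 µM and the F340/F380 ratio recorded. Values are mean ± SEM, n≥3.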

TRPML3 [4] = biological target: T1, TRPML3; settings: HEK293, read-out: Max % Activation (TRPML3)
Method in brief: (§2)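 HEK293 lines stably expressed YFP-fused human TRPML3 or zebrafish TRPN1 (G418 0.8 mg/ml, twice subcloned) and were plated at 1,500 cells/well for 23 h at 37 °C. After Fluo-8 loading (1 h 37 °C, 30 min RT), a 5 s basal read and 120 s post-addition read were taken. Max/basal ratios were normalized to DMSO and carbachol (87 µM).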

danio rerio TRPN1 = danio rerio TRPN1 (Danio rerio, UniProt Q7T1G6); settings: for Emax: HEK293, read-out: Max % Activation (Control)
danio rerio TRPN1, sequence (Q7T1G6 1-1614): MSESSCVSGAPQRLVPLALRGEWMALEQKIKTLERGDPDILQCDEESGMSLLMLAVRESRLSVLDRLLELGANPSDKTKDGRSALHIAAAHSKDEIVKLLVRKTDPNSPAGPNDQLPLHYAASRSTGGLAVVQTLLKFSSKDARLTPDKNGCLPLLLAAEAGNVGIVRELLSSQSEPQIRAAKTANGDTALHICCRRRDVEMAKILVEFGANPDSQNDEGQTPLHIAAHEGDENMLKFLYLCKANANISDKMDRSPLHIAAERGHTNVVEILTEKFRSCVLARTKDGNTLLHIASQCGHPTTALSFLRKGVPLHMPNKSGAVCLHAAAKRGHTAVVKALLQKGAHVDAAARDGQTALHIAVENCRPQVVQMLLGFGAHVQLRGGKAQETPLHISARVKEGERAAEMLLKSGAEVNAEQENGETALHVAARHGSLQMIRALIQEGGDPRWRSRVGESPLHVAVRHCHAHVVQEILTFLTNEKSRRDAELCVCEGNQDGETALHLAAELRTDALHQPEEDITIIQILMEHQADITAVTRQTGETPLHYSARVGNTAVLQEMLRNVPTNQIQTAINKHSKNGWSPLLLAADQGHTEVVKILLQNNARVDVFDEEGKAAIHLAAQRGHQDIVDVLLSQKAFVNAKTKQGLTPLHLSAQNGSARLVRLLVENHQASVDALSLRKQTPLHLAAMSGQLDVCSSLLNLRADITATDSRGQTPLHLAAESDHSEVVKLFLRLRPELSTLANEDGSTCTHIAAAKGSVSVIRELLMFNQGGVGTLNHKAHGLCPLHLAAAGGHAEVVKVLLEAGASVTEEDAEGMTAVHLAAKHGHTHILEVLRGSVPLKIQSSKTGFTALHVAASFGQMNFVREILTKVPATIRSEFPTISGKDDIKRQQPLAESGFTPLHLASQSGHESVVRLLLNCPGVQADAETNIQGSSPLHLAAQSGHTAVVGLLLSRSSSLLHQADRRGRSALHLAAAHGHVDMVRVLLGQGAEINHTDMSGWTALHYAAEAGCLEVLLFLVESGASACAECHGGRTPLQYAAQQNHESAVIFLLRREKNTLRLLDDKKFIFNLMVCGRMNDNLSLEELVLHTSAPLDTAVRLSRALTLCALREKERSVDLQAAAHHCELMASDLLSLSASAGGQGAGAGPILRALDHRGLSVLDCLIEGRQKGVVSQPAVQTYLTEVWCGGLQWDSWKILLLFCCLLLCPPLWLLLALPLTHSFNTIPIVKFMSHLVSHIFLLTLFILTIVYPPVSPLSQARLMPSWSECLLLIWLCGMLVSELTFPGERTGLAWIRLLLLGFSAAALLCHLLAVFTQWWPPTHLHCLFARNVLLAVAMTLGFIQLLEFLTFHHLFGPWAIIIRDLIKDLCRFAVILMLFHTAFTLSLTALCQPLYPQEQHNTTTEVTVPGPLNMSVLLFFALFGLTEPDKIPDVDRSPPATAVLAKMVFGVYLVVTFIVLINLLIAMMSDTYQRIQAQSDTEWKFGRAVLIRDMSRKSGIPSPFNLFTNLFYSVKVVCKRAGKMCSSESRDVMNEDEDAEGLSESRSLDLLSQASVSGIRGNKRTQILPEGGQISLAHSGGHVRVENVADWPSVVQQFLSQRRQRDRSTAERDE
Method in brief: as §2

[5] = biological target: T2, TRPML3 coexpressed with TRPML1 (Homo sapiens, UniProt Q8TDD5); assay: Calcium imaging, HEK293 cells coexpressing TRPML3 with TRPML1; settings: 10 µM
T2 sequence (Q8TDD5 1-553): T1 sequence (Q8TDD5 1-553)
Method in brief: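 Human TRPML3 and TRPML1 were transiently coexpressed in HEK293 cells (Genejammer) and imaged 24 h post-transfection. Cells on glass coverslips were loaded with 4 μM fura-2-AM in bath solution (mM: 138 NaCl, 6 KCl, 2 MgCl₂, 2 CaCl₂, 10 HEPES, 5.5 D-glucose, pH 7.4) and read on a monochromator imaging system. Test compound was 10 μM. Mean ± SEM, n≥3 independent experiments, 20–30 cells each.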

TRPML3 [6] = biological target: T1, TRPML3; assay: Excised; settings: patches held at −80 mV
[7] = system: YFP-expressing HEK293 cells; assay: Fura-2 calcium imaging, YFP-expressing HEK293 cells; settings: mean ±SEM (n≥3)
Method in brief: as §1

TRPML2 = biological target: T3, TRPML2 (Homo sapiens, UniProt Q8IZK6); assay: Fura-2 calcium imaging, HEK293 cells expressing TRPML2; settings: 10 µM
T3 sequence (Q8IZK6 1-566): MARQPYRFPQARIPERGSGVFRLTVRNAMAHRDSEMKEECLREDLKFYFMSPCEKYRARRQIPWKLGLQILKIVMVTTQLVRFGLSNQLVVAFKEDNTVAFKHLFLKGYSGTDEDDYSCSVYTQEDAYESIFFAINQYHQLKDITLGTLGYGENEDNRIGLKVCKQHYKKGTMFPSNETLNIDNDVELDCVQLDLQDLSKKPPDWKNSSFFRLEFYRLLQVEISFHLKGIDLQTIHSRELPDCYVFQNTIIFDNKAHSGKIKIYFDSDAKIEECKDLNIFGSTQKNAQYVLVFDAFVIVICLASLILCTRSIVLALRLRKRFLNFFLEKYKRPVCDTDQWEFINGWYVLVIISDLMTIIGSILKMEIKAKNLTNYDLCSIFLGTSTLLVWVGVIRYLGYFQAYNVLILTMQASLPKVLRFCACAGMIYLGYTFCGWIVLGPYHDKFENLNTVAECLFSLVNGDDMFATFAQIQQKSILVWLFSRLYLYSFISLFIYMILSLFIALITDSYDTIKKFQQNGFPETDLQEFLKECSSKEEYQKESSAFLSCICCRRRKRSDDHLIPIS
Method in brief: as §1

Row | Structure (SMILES) | nA/pF (-80 mV) (TRPML3) (TRPML3 [1]) [nA/pF] | response to intracellular application (infusion) (TRPML3 [2]) | ⊗F340/F380 (TRPML3) (TRPML3 [3]) | Emax (TRPML3 [4]) [%] | EC50 (danio rerio TRPN1) [µM] | Emax (danio rerio TRPN1) [%] | average current density relative to constitutively active TRPML3 A419P (TRPML3 [1]) | calcium imaging response when TRPML1 was coexpressed with TRPML3 [5] | TRPML3 activity in excised patches (TRPML3 [6]) | ⊗F340/F380 (Control) [7] | kinetics of intracellular calcium increase (TRPML3 [3]) | response in HEK293 cells expressing TRPML2 (TRPML2) | TRPML3 activation in whole-cell patch-clamp (TRPML3 [1]; control compound) | intracellular calcium response in TRPML3-transfected cells (TRPML3 [3])
1 | Cc1ccc(S(=O)(=O)n2nccc2-c2c(-c3ccc(Cl)cc3)noc2C)cc1 [SF-11, 3-(4-chlorophenyl)-5-methyl-4-[2-(4-methylphenyl)sulfonylpyrazol-3-yl]-1,2-oxazole] | −0.14 ±0.02 | elicited responses when applied intracellularly | 0.72 ±0.05 | 135 ± 20 | > 29.9 | 8 ± 1 | – | – | – | – | – | – | – | –
2 | O=S(=O)(Nc1ccccc1N1CCOCC1)c1ccc(Cl)s1 [SF-23, 5-chloro-N-(2-morpholin-4-ylphenyl)thiophene-2-sulfonamide] | −0.37 ±0.08 | – | 0.93 ±0.07 | 174 ± 1 | > 29.9 | 1 ± 1 | comparable to average current densities obtained from cells expressing the constitutively active varitint-waddler mutant isoform A419P | strong reduction of the calcium imaging responses | markedly increased TRPML3 activity | 0.005 ±0.005 | – | – | – | –
3 | CCOc1ccc(S(=O)(=O)N2CCCCCC2)c2ccccc12 [SF-31, 1-(4-ethoxynaphthalen-1-yl)sulfonylazepane] | −0.19 ±0.03 | – | 1.00 ±0.10 | 130 ± 20 | > 29.9 | 2 ± 1 | comparable to average current densities obtained from cells expressing the constitutively active varitint-waddler mutant isoform A419P | – | – | −0.011 ±0.001 | – | – | – | –
4 | CCOc1ccc(S(=O)(=O)N2CCCCC2)c(C)c1C [SF-32, 1-(4-ethoxy-2,3-dimethylphenyl)sulfonylpiperidine] | −0.02 ±0.01 | – | 0.52 ±0.05 | 119 ± 5 | > 29.9 | 2 ± 1 | – | – | – | – | – | – | – | –
5 | CCCOc1cc(C)c(Cl)cc1S(=O)(=O)N(CC)CC [SF-33, 5-chloro-N,N-diethyl-4-methyl-2-propoxybenzenesulfonamide] | −0.06 ±0.02 | – | 0.65 ±0.10 | 119 ± 21 | > 29.9 | 2 ± 1 | – | – | – | – | slowest kinetics | – | – | –
6 | Cc1ccc(N2CCN(S(=O)(=O)N3CCCCC3)CC2)c(C)c1 [SF-41, 1-(2,4-dimethylphenyl)-4-piperidin-1-ylsulfonylpiperazine] | −0.42 ±0.07 | – | 0.99 ±0.07 | 138 ± 12 | > 29.9 | 12 ± 1 | Stronger responses | – | – | 0.015 ±0.001 | much more rapid increase than the other compounds | elicited responses | – | –
7 | COc1ccccc1C1CN=NC12CCCc1ccccc1C2=O (centres unmarked) [SF-61, 4-(2-methoxyphenyl)spiro[3,4-dihydropyrazole-5,8’-6,7-dihydro-5H-benzo[7]annulene]-9’-one] | −0.07 ±0.01 | – | 0.56 ±0.03 | 102 ± 22 | > 29.9 | 2 ± 1 | – | – | – | – | – | – | – | –
8 | Cc1ccccc1S(=O)(=O)c1c(C)cc(C)n(C(C)C)c1=O [SF-81, 4,6-dimethyl-3-(2-methylphenyl)sulfonyl-1-propan-2 ylpyridin-2-one] | – | – | 0.62 ±0.05 | 138 ± 21 | > 29.9 | 1 | comparable to average current densities obtained from cells expressing the constitutively active varitint-waddler mutant isoform A419P | – | – | – | – | elicited responses | – | –
9 | CCOc1ccc(S(=O)(=O)NC(C)(C)C)cc1-c1nc(=O)c2c([nH]1)c(C(C)(C)C)nn2C [SN-1, N-tert-butyl-3-(3-tert-butyl-1-methyl-7-oxo-4H-pyrazolo[4,3-d]pyrimidin-5-yl)-4-ethoxybenzenesulfonamide] | −0.33 ±0.10 | – | 1.15 ±0.06 | 151 ± 14 | > 29.9 | 6 | comparable to average current densities obtained from cells expressing the constitutively active varitint-waddler mutant isoform A419P | – | – | 0.005 ±0.004 | – | – | – | –
10 | CCCN(CCC)S(=O)(=O)c1ccc(C(=O)O)cc1 [probenicid, 4-(dipropylsulfamoyl)benzoic acid, reference compound] | – | – | – | – | – | – | – | – | – | – | – | – | did not activate TRPML3 | did not elicit any responses
